From PubChem BioAssay
In the library only some 2.4% were active in any assay of this set; here they are far more common.
SUMO1 PPI mod: modulators of human SUMO1-mediated protein-protein interactions; SUMO1 binding to a labelled peptide, TR-FRET, 1 h; AID 602429; 360,000 compounds, 0.33% hits; P63165; inhibition, % at 20 µM; in the data active = inhibition above about 37%
DNMT1 inh: blocks human DNA methyltransferase DNMT1; P26358; DNMT1 molecular beacon, Hinp1I cleavage, fluorescence; inhibition (reported as % activation of signal), % at 10 µM; 360,000 compounds, 0.83% hits; AID 588458; in the data active = inhibition above about 50%
NadD block: inhibitors of Staphylococcus aureus NadD. inhibition, % at 20 µM. 360,000 compounds, 0.78% hits. AID 602399. purified NadD enzyme, colorimetric absorbance read-out; in the data active = inhibition above about 26%
LMPTP inh: blocks human LMPTP phosphatase. inhibition, % at 20 µM. recombinant LMPTP-A, OMFP fluorogenic substrate, fluorescence intensity. P24666. AID 651560. 360,000 compounds, 0.22% hits;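 active = compounds that cut the enzyme signal by at least half of the control window in the single-dose screen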;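 also: plate controls were DMSO wells with enzyme plus substrate for no effect and substrate without enzyme for full effect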
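Test system: LMPTP-A, protein tyrosine phosphatase of low molecular weight; Input: 0.625 nM enzyme; Incubation: 50 min dark incubation at room temperature; Signal: endpoint fluorescence intensity from OMFP dephosphorylation; Read-out basis: % inhibition versus control wells.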
STEP inh: blocks human striatal-enriched tyrosine phosphatase. P54829. 360,000 compounds, 0.25% hits. recombinant STEP, OMFP fluorogenic substrate, fluorescence. inhibition, % at 20 µM;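 active = inhibition at 20 µM, scaled per plate between control wells, above about 37%, limit read from the data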;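 also: 0% = DMSO with enzyme and substrate and 100% = substrate only without enzyme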
Target sequence (P54829 whole entry, looked up): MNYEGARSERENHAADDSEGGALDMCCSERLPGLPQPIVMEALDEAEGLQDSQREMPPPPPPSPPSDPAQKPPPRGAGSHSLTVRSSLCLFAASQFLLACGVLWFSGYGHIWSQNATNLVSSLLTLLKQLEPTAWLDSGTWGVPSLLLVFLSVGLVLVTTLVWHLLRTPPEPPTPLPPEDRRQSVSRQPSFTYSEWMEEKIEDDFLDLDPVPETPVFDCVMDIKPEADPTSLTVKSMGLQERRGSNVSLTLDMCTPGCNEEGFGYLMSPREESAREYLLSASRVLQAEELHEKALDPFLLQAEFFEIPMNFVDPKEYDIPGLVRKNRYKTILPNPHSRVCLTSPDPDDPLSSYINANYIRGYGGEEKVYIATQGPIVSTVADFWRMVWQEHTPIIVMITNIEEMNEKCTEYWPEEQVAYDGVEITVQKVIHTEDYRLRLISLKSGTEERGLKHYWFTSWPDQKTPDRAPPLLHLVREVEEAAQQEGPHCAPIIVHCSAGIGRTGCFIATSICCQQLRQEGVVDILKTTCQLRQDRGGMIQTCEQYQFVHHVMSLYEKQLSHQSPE
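Assay system: isolated STEP enzyme / Timing: 20 min at room temperature, dark / Doses: 20 µM, 1% DMSO / Technique: fluorescence intensity, excitation 480 nm, emission 540 nm / Reagent: fluorogenic phosphatase substrate OMFP at 25 µM final / Measure: percent inhibition scaled to no-enzyme and uninhibited-enzyme controls, plate-pattern corrected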
Scp1 inh: inhibitors of human Scp-1 phosphatase; AID 493091; Q9GZU7; Recombinant Scp1, phosphopeptide, malachite green phosphate absorbance; 340,000 compounds, 0.88% hits; inhibition, % at 20 µM;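 active = inhibition above about 50% at 20 µM, limit read from the data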;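 also: plate controls were DMSO wells with enzyme for no effect and wells lacking enzyme for full effect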
Target sequence (Q9GZU7 76-261 limits assumed): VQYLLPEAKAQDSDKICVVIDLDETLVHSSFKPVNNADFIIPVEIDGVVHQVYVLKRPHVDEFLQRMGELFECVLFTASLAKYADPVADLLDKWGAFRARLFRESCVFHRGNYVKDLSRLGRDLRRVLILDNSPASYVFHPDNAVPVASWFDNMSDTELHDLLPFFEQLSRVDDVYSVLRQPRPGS
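Test system: SCP-1 phosphatase catalytic domain, residues 76-261 | Compound dosing: One concentration, 20 µM, with 1.0% DMSO | Schedule: 45 min room-temperature reaction, 5 min colour, 30 min stabiliser | Detection: Absorbance at 630 nm | Read-out basis: % inhibition of SCP-1 phosphate liberation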
Scp-1 conf: Scp-1 (human) inhibition, single-dose confirmed; recombinant SCP-1 catalytic domain, phosphate release, malachite green absorbance; inhibition, % at 20 µM; 2,500 compounds, 61% hits; AID 540281; shares compounds with Scp1 inh;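 also: plate controls were DMSO with enzyme for no effect and buffer wells lacking enzyme for full effect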
Scp-1 MG ctr: counter-screen for Scp-1 inhibitors: colorimetric interference; shares compounds with Scp1 inh; Colorimetric interference counterscreen, malachite green absorbance 630 nm; apparent inhibition (interference), % at 20 µM; 2,500 tested, under 10 active;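 also: compounds added after enzyme reaction finished so only phosphate colour detection is probed; plate controls were DMSO wells with completed Scp-1 reaction for no effect and substrate wells lacking enzyme for full effect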
Scp1 DSF: validation of human Scp-1 inhibitors by thermal shift binding. shares compounds with Scp1 inh. Recombinant SCP1, Sypro Orange thermal shift Tm. thermal shift relative to vanadate control, % at 40 µM. 1,500 compounds, 25% hits. AID 540329;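 active = substances whose mean melting-temperature shift, as a percentage of the reference inhibitor's shift, reaches about 5.3%, limit read from the data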;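 also: 0% = Tm of DMSO wells and 100% = Tm with sodium orthovanadate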
The depositor's hits bear a star; x = no result shown.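 The calls were made as follows, unless noted: active = inhibition of at least 30% at 20 µM; inactive = the rest.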

SMILES | SUMO1 PPI mod | DNMT1 inh | NadD block | LMPTP inh | STEP inh | Scp1 inh | Scp-1 conf | Scp-1 MG ctr | others
C[C@H](CO)N1C[C@H](C)[C@@H](CN(C)Cc2ccc(Oc3ccccc3)cc2)Oc2c(NS(=O)(=O)c3cn(C)cn3)cccc2C1=O | 3.9 | -8.9 | 2.3 | -0.2 | 0.2 | 50.1* | -4.9 | -9.8
O=C(O)CCCCCn1c(O)c(C=C2N=c3ccccc3=N2)sc1=S | -8.7 | 7.6 | -4.2 | 15.0 | 22.3 | 74.3* | 90.5* | -5.4 | Scp1 DSF=10.1*
CC(C)NC(=O)Nc1ccc2c(c1)C(=O)N([C@H](C)CO)C[C@H](C)[C@@H](CN(C)C(=O)Nc1ccc3c(c1)OCO3)O2 | 1.5 | -1.0 | -0.5 | -1.3 | 0.0 | 62.1* | -6.8 | -16.7
COc1ccc(CC(=O)Oc2ccccc2C)cc1S(=O)(=O)N1CCOCC1 | 5.6 | 0.4 | -5.5 | -1.5 | -1.3 | -6.2 | x | x
Nc1nc(-c2ccc(NC(=O)c3ccco3)cc2)cs1 | -9.1 | -23.9 | -5.0 | 4.0 | -0.5 | -6.0 | x | x
O=c1c2ccccc2sn1-c1cc(S(=O)(=O)N2CCOCC2)ccc1N1CCCC1 | 8.0 | -7.7 | 14.6 | -1.0 | -3.4 | 88.4* | 55.0* | -18.6 | Scp1 DSF=-63.6
CCCCCCN1C[C@H](n2cc(COC(=O)c3ccccc3)nn2)[C@@H](O)C[C@@H]1c1ccc(Cl)cc1 | 5.9 | -17.5 | 3.2 | 3.2 | 5.5 | x | x | x
CC1=NN(c2ccccc2)C(=O)/C1=C/c1c(O)n(-c2ccc(F)cc2)[nH]c1=O | 10.1 | -18.6 | 1.9 | 2.0 | 0.9 | 8.0 | x | x
COc1ccc(S(=O)(=O)NNC(=O)Cc2csc(C)n2)cc1[N+](=O)[O-] | -5.7 | 32.2 | -1.6 | 28.6 | 6.3 | 60.2* | 64.2* | -6.2 | Scp1 DSF=-11.1
Oc1ccc(/C=N/n2c(-c3ccccc3)n[nH]c2=S)cc1Br | 2.2 | 3.4 | 4.0 | -4.1 | -4.4 | -2.8 | x | x
Oc1c(Br)cc(/C=N/n2c(-c3ccccc3)n[nH]c2=S)cc1Br | 20.7 | 2.0 | -0.1 | -0.3 | 12.4 | 56.0* | 79.5* | -10.6 | Scp1 DSF=9.1*
COc1ccc(C(C(=O)NC2CCCCC2)N(C(=O)CCl)c2ccc(C)cc2)cc1 (centres undefined) | -1.4 | 35.2 | -1.2 | -2.3 | 2.0 | -4.9 | x | x
COc1ccc(C(=O)N/N=C/c2ccc(OC)c(CN3CCCc4ccccc43)c2)cc1 | -1.9 | -11.1 | 19.0 | 3.4 | 3.8 | 56.2* | -17.5 | -12.6
CC(=O)c1ccc(NC(=O)c2cccc(S(=O)(=O)N3CCN(C)CC3)c2)cc1 | -4.0 | -1.9 | 2.8 | 1.0 | -0.1 | 6.2 | x | x
O=C(NC1=NCCS1)c1ccccc1Br | 1.0 | 2.1 | -3.4 | 0.5 | -1.8 | -3.3 | x | x
NC(=O)c1ccsc1NC(=O)COC(=O)/C=C/c1ccc([N+](=O)[O-])cc1 | 13.8 | 10.5 | 21.9 | 64.0* | 6.6 | 70.7* | 58.8* | -6.0 | Scp1 DSF=4.1
CC1(C)CC(CCC(=O)NC(=S)Nc2ccccc2Cl)C(=O)O1 (centres undefined) | 2.9 | 2.2 | -4.2 | -0.8 | -0.6 | -8.6 | -10.5 | -15.6
CC(C)N(C(=O)CSc1nnc(-c2ccc3c(c2)OCO3)n1C)C(C)C | -3.2 | 0.2 | -5.7 | 0.5 | -1.1 | 55.0* | -23.7 | -18.9
Cc1c(O)cc2c(c1O)C(=O)CC(c1ccc(O)cc1)O2 (centres undefined) | 0.7 | 30.9 | 3.3 | 20.4 | 3.0 | 58.3* | 45.3* | -9.3 | Scp1 DSF=6.2*
COc1ccccc1N(CC(O)CN(c1ccccc1)S(C)(=O)=O)S(=O)(=O)c1ccccc1 (centres undefined) | -0.6 | 2.5 | -3.2 | -0.3 | -3.2 | -6.7 | x | x
O=C1C=C(Nc2ccccc2O)c2ccccc2C1=O | 10.2 | 1.1 | 9.7 | 5.3 | 4.7 | -4.5 | x | x
O=C(CCN1C(=O)/C(=C/c2cccs2)SC1=S)Nc1cccc(C(=O)O)c1 | -1.6 | 2.2 | 5.7 | 0.6 | 5.1 | 36.3 | x | x
CC(C)C[C@@H](CN1CCC[C@H]1CN1C(=O)C(=O)NC[C@@H]1Cc1ccc(O)cc1)N1C[C@H](Cc2ccc(O)cc2)N(CC2CCCCCC2)C(=O)C1=O | 13.4 | x | 28.8 | 0.8 | x | x | x | x
COCCCn1c2nc3ccccc3nc2c2c(=O)n(-c3ccccc3OC)cnc21 | -23.4 | 5.2 | 1.1 | 0.3 | -0.9 | 5.4 | x | x
CNC(=S)N/N=C/c1cn(CCOc2ccccc2OC)c2ccccc12 | -2.9 | -11.8 | -3.2 | 0.7 | -3.0 | -11.7 | x | x
SMILES | SUMO1 PPI mod | DNMT1 inh | NadD block | LMPTP inh | STEP inh | Scp1 inh | Scp-1 conf | Scp-1 MG ctr | others
C[C@H](CO)N1C[C@H](C)[C@@H](CN(C)Cc2ccccc2)Oc2c(NS(=O)(=O)c3cn(C)cn3)cccc2C1=O | -4.5 | -1.9 | 0.5 | -0.8 | 1.6 | 68.9* | -4.1 | -12.9
COc1ccccc1C1C2=C(N=C3SCC(=O)N31)c1ccccc1CC2 (centres undefined) | 4.1 | -4.7 | 0.9 | 2.2 | -4.8 | 2.9 | x | x
C[C@H](CO)N1C[C@H](C)[C@@H](CN(C)Cc2ccncc2)Oc2c(NS(=O)(=O)c3ccc(F)cc3)cccc2C1=O | 5.0 | 4.1 | 1.5 | 0.8 | 1.4 | 59.1* | -12.5 | -20.5
COc1cc(/C=C/C(=O)OCC(=O)N2CCN(S(=O)(=O)c3ccc(C)cc3C)CC2)ccc1OC(F)F | 3.0 | -0.8 | -8.9 | 4.1 | 2.8 | -12.7 | x | x
CC(=O)N1CCOc2ccc(S(=O)(=O)NC[C@H]3O[C@@H](n4ccc(=O)[nH]c4=O)[C@H](O)[C@@H]3O)cc21 | -1.3 | 1.7 | -1.3 | -0.7 | -2.5 | 8.2 | -17.2 | -16.2
CC(=O)N1CCN(S(=O)(=O)c2ccc3c(c2)OCCO3)CC1 | -1.1 | 0.8 | 0.4 | -0.8 | -0.4 | -3.6 | x | x
O=C(NC(=S)Nc1ccc(Br)cn1)c1cccs1 | 4.1 | -3.6 | -1.8 | 1.9 | -2.8 | 1.0 | x | x
C/C(=N/NC(N)=S)c1cc2ccc(O)cc2oc1=O | -1.5 | 46.6 | 0.4 | 10.2 | -3.2 | 54.9* | 35.9* | -12.3 | Scp1 DSF=4.5
CC(=O)c1ccc(NC(=O)CSc2nnc(-c3ccco3)c(-c3ccco3)n2)cc1 | 43.4* | 47.3 | 18.8 | 54.0* | 10.4 | 83.4* | 58.2* | -21.6 | Scp1 DSF=9.4*
O=C1c2nc3cc(-c4ccco4)[nH]n3c(=O)c2CN1C1CCCCC1 | 14.2 | 19.2 | -2.5 | 1.5 | 5.1 | 24.4 | x | x
COc1ccc(/C=C2\SC(=S)N(CCC(=O)Nc3cccc(C(=O)O)c3)C2=O)cc1 | -0.1 | -1.5 | 13.3 | 1.4 | 18.3 | 61.2* | 52.5* | -9.8 | Scp1 DSF=18.2*
FC(F)(F)c1ccccc1Cc1c(-c2cccc(Cl)c2)nc2ccc(Br)cn12 | -1.4 | 18.5 | 6.8 | 3.5 | 0.6 | x | x | x
Oc1c(Br)cc(/C=N/n2c(-c3ccccc3)n[nH]c2=S)c(O)c1Br | 14.7 | 7.5 | 0.4 | 1.2 | 1.7 | 78.7* | 88.3* | -5.2 | Scp1 DSF=3.8
